Active and inactive are the calls of the source.
Key:
Assay type in all cases: functional, organism-based
[1] = test system: Trichophyton mentagrophytes; test: Antimicrobial activity against Trichophyton mentagrophytes at 0.4 umol/mL by broth microdilution method
In short: (§1)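 Broth dilution in defined medium against clinical isolates of each organism.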

Epidermophyton floccosum = test: Antimicrobial activity against Epidermophyton floccosum at 0.4 umol/mL by broth microdilution method; in short: as §1
Staphylococcus aureus = test: Antimicrobial activity against Staphylococcus aureus at 0.4 umol/mL by broth microdilution method; in short: as §1
Microsporum canis = test: Antimicrobial activity against Microsporum canis at 0.4 umol/mL by broth microdilution method; in short: as §1
Pseudomonas aeruginosa = test: Antimicrobial activity against Pseudomonas aeruginosa at 0.4 umol/mL by broth microdilution method; in short: as §1
Candida albicans = test: Antimicrobial activity against Candida albicans at 0.4 umol/mL by broth microdilution method; in short: as §1

Measured: Activity

CC(=O)OC[C@H]1O[C@@H](n2cnc(C(N)=O)c2CC#N)[C@H](OC(C)=O)[C@@H]1OC(C)=O
inactive: all assays above

CC(=O)Nc1cc2[nH]cnc2c(=O)[nH]1
inactive: all assays above

COC(=O)c1c(CC#N)ncn1[C@@H]1O[C@H](C)[C@@H](OC(C)=O)[C@H]1OC(C)=O
inactive: all assays above

CC(=O)Nc1cc2c(ncn2[C@@H]2O[C@H](COC(C)=O)[C@@H](OC(C)=O)[C@H]2OC(C)=O)c(=O)[nH]1
inactive: all assays above

COC(=O)c1c(CC#N)ncn1C1CCCCO1 (stereo not drawn)
inactive: all assays above

COC(=O)c1ncn([C@@H]2O[C@H](C)[C@@H](OC(C)=O)[C@H]2OC(C)=O)c1CC#N
inactive: all assays above

C[C@H]1O[C@@H](n2cnc(C(N)=O)c2CC#N)[C@H](O)[C@@H]1O
inactive: all assays above

N#CCc1c(C(N)=O)ncn1C1CCCCO1 (stereo not drawn)
inactive: all assays above

Nc1cc2c(ncn2C2CCCCO2)c(=O)[nH]1 (stereo not drawn)
inactive: all assays above

CC(=O)O[C@@H]1O[C@H](C)[C@@H](OC(C)=O)[C@H]1OC(C)=O
inactive: all assays above

C1=COCCC1
inactive: all assays above

C[C@H]1O[C@@H](n2cnc3cc(N)[nH]c(=O)c32)[C@H](O)[C@@H]1O
inactive: all assays above

CN(C)/C=N/c1cc2c(ncn2[C@@H]2O[C@H](CO)[C@@H](O)[C@H]2O)c(=O)[nH]1
inactive: all assays above
